From article PMC3736091 (Molecular cancer therapeutics, 2013)
Values belong to the compound of their own block, whether it stands above or below them.

Legend:
[1] = system: SW620 cells; test: Clonogenic survival assay, SW620; assay type: cell-based, human; conditions: 16 hr
In short: (§1)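 Clonogenic assay in RPMI 1640 + 10% FBS, 37°C, 5% CO2, <30 passages; HCT116-N7 stably expresses HPV16 E6. Exponentially growing cells had 16 h exposure to cytotoxic (etoposide, doxorubicin or camptothecin; etoposide 1 μM for the bar data) ± test compound 1 μM in 0.5% DMSO, then were seeded for colonies. Survival was normalised to DMSO or inhibitor-alone control. Enhancement factor = survival cytotoxic alone ÷ survival combination, per experiment; 3 independent experiments.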

[2] = system: LoVo cells; test: Clonogenic survival assay, LoVo; assay type: cell-based, human; conditions: LoVo, 16 hr
In short: as §1

[3] = system: PI4K; conditions: read-out: Enzyme IC50 PI4K; purified enzyme; data previously reported; cited from earlier work
[4] = system: PI3K; conditions: read-out: Enzyme IC50 PI3K; purified enzyme; data previously reported; cited from earlier work
[5] = system: human tumour cell lines; conditions: cited from earlier work
[6] = molecular target: ATM activity in SW620 cells (Homo sapiens, UniProt Q13315); test: Inhibition of cellular ATM activity, SW620; assay type: cell-based; conditions: 10 μM
[7] = molecular target: ATR (Homo sapiens, UniProt Q13535); conditions: read-out: Enzyme IC50 ATR; purified enzyme; data previously reported; cited from earlier work
ATR, sequence (Q13535 whole entry): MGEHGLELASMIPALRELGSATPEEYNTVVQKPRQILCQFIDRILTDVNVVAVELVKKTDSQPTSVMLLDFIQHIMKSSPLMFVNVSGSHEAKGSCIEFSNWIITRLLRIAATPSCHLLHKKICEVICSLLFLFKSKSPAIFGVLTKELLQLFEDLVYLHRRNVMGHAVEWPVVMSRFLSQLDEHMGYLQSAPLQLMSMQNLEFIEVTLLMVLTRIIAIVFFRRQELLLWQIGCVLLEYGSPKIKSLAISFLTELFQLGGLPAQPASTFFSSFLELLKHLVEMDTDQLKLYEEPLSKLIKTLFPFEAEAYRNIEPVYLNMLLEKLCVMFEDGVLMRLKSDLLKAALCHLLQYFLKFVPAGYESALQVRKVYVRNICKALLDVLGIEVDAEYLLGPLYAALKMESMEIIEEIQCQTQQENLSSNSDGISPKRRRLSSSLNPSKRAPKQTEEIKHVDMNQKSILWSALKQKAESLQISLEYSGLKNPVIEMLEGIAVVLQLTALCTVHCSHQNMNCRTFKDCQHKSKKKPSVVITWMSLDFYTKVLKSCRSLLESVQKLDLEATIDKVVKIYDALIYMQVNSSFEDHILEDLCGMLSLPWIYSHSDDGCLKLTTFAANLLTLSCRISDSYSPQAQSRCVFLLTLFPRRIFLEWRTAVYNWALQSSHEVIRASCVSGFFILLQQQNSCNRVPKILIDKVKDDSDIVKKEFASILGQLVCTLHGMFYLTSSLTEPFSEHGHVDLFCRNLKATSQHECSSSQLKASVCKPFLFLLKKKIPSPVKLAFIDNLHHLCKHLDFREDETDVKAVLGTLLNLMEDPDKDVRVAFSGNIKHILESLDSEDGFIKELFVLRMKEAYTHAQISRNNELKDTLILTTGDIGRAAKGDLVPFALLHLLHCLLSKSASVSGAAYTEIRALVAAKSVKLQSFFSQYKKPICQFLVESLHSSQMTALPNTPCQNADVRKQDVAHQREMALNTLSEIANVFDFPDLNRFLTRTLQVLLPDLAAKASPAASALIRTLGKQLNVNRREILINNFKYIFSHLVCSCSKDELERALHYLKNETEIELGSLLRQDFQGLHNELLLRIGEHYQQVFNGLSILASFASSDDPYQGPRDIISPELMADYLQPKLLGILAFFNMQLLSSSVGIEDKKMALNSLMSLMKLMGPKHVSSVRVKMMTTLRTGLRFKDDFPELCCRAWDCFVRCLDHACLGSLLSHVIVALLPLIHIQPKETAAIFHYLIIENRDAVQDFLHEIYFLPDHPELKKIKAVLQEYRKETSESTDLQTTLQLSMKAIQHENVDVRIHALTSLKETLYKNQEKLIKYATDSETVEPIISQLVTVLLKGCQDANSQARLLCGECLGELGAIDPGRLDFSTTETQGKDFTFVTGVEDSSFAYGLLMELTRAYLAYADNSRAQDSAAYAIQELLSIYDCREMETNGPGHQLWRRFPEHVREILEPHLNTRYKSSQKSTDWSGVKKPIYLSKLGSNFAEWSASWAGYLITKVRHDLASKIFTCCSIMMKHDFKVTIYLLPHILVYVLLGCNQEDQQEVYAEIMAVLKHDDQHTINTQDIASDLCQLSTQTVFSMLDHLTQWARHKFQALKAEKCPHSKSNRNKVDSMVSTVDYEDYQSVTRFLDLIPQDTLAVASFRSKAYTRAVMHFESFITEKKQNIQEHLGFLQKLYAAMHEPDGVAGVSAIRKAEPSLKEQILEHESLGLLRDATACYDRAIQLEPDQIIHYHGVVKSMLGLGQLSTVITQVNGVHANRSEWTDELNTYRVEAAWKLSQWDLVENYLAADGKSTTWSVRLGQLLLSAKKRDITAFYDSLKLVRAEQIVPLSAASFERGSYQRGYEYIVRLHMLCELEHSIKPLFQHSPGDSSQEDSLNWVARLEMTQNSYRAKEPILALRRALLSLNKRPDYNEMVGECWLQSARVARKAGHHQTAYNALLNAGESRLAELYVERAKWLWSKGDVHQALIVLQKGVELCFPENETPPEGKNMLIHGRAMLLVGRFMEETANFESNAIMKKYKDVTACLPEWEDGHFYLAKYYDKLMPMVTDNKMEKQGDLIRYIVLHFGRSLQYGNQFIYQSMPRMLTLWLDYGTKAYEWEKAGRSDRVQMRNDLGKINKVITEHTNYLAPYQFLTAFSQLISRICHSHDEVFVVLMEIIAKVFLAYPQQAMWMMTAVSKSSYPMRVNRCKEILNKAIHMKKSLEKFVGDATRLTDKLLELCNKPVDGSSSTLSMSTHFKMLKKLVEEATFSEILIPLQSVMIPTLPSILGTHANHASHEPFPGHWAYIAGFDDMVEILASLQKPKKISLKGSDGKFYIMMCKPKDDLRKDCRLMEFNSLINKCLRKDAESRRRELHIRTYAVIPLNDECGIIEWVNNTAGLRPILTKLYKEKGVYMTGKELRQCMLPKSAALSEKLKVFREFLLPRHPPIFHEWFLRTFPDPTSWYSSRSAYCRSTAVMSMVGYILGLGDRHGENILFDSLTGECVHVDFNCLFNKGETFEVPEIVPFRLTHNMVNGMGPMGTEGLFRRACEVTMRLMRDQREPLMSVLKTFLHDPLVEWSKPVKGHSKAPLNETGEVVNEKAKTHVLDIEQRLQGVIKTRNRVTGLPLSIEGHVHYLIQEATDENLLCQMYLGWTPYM
ATR, sequence (Q8WXE1 whole entry partner): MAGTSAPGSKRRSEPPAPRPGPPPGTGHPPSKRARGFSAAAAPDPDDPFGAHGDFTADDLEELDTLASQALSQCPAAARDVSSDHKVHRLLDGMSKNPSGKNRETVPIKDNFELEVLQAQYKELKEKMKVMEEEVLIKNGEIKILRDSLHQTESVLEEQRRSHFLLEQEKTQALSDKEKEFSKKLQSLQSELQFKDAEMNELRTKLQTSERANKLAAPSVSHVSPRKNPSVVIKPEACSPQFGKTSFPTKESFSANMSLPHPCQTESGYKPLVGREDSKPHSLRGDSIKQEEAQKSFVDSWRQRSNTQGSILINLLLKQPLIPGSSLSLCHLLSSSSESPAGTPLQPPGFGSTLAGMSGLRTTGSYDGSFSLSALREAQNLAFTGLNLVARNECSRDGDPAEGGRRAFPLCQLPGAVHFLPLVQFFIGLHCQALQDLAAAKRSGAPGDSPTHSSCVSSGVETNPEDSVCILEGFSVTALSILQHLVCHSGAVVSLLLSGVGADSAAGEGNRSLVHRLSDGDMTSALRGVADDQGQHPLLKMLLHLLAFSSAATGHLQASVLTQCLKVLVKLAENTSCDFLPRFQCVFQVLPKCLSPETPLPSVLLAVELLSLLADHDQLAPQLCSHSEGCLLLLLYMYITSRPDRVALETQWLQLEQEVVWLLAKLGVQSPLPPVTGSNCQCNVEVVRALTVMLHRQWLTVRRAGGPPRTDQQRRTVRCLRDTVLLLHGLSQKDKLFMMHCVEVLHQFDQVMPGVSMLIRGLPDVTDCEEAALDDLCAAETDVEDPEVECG

[8] = Plasma and tumour concentrations in SW620 tumour-bearing nude mice; assay type: in vivo
In short: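 Female CD-1 nude mice carried SW620 s.c. flank xenografts (1×10^7 cells) of ~650 mm³. Test compound was given at 50 mg/kg i.p. in equimolar phosphoric acid/saline, pH 4. The comparator ATM inhibitor was given at 10 mg/kg i.p. in phosphoric acid, 5% DMSO, 10% encapsin, pH 4. Dosing volume was 10 ml/kg. Plasma and tumour were sampled at 1 and 4 h and analysed by HPLC; the tumour detection limit was 0.5 μM.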

SMILES: COc1cccc2c1C(=O)c1c(O)c3c(c(O)c1C2=O)C[C@@](O)(C(=O)CO)C[C@@H]3O[C@H]1C[C@H](N)[C@H](O)[C@H](C)O1 [Doxorubicin, doxorubicin, reference compound]
% Survival Cytotoxic alone ([1]; SW620, cytotoxic 10 nM): 50 ± 9%
% Survival Cytotoxic alone ([1]; SW620, cytotoxic 100 nM): 0.02 ± 0.01%
% Survival Cytotoxic alone ([2]; cytotoxic 10 nM): 47 ± 3.1%
% Survival Cytotoxic alone ([2]; cytotoxic 100 nM): 2.1 ± 0.5%

Inhibition of ATM activity [6]: substantially inhibited ATM activity
Tumour concentration ([8]; 10 mg/kg i.p., SW620 xenograft, below limit of detection): < 0.5 µM
Plasma concentration ([8]; single dose 10 mg/kg i.p., SW620-bearing nude mice): over 1 μM
SMILES: O=c1cc(-c2cccc3c2Sc2ccccc2S3)oc(N2CCOCC2)c1 [KU55933]
IC50 [3]: > 10 µM
IC50 [4]: 1.7 µM
Concentration needed to induce in vitro chemo- and radio-sensitisation [5]: 10 µM
IC50 [7]: > 10 µM

SMILES: COc1cc([C@@H]2c3cc4c(cc3[C@@H](O[C@@H]3O[C@@H]5CO[C@@H](C)O[C@H]5[C@H](O)[C@H]3O)[C@H]3COC(=O)[C@H]23)OCO4)cc(OC)c1O [Etoposide, etoposide, reference compound]
% Survival Cytotoxic alone ([1]; SW620, cytotoxic 100 nM): 89 ± 8.3%
% Survival Cytotoxic alone ([1]; SW620, cytotoxic 1 μM): 3.8 ± 1.1%
% Survival Cytotoxic alone ([2]; cytotoxic 100 nM): 58 ± 8.3%
% Survival Cytotoxic alone ([2]; cytotoxic 1 μM): 3.9 ± 0.8%

SMILES: C[C@@H]1CN(CC(=O)Nc2ccc3c(c2)Cc2cccc(-c4cc(=O)cc(N5CCOCC5)o4)c2S3)C[C@H](C)O1 [KU-600019]
Concentration needed to induce in vitro chemo- and radio-sensitisation [5]: 3 µM
